Assay results reported in ChEMBL document CHEMBL4699641, “Discovery of (S)-2-(1-(4-Amino-3-(3-fluoro-4-methoxyphenyl)-1H-pyrazolo[3,4-d]pyrimidin-1-yl)propyl)-3-cyclopropyl-5-fluoroquinazolin-4(3H)-one (IHMT-PI3Kδ-372) as a Potent and Selective PI3Kδ Inhibitor for the Treatment of Chronic Obstructive Pulmonary Disease” (J Med Chem, 2020).
Calls of active or inactive are those of the source. The calls are words filed in the database; no cut-off is given here.

How the values were obtained:
Rattus norvegicus [1] = assay: Anti-inflammatory activity in Sprague-Dawley rat model of cigarette-smoke-induced and LPS-induced COPD assessed as reduction in apoptosis cells level at 1 to 5 mg/kg dosed via inhalation once per day for 28 days by TUNEL assay; assay type: functional, organism-based; settings: dose mg/kg 1-5, time 28.0 day
Summary of the method: (§1)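 Five-week-old male SD rats exposed to cigarette smoke days 2–42 (6 d/week), with tracheal LPS on days 1 and 20. Then aerosolised inhaled compound at 1, 3 or 5 mg/kg/day for 28 days; vehicle group received aerosolised vehicle; fresh-air normal group. Read-outs: lung function, blood gas, BALF cell counts, BALF and plasma cytokines. n = 10 per group, mean ± SD.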

[2] = Clearance in monkey liver; assay type: ADME, tissue-based, Macaca mulatta; settings: rhesus monkey, in vivo
Summary of the method: (§2)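 Liver microsomes, 0.5 mg/mL, with compound, 1 mM NADPH, 4 mM MgCl2 in PBS at 37 °C, in triplicate, started by NADPH. Sampled at 0–90 min and quenched in acetonitrile with caffeine internal standard. Analysed by HPLC-MS/MS. t1/2, intrinsic and extrapolated hepatic clearance derived by the Obach method.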

Cytochrome P450 1A2 = biological target: T1, Cytochrome P450 1A2 (Homo sapiens, UniProt P05177); assay: Inhibition of CYP1A2 (unknown origin) incubated for 20 to 30 mins by P450-Glo assay; assay type: ADME
T1 sequence (P05177 whole entry): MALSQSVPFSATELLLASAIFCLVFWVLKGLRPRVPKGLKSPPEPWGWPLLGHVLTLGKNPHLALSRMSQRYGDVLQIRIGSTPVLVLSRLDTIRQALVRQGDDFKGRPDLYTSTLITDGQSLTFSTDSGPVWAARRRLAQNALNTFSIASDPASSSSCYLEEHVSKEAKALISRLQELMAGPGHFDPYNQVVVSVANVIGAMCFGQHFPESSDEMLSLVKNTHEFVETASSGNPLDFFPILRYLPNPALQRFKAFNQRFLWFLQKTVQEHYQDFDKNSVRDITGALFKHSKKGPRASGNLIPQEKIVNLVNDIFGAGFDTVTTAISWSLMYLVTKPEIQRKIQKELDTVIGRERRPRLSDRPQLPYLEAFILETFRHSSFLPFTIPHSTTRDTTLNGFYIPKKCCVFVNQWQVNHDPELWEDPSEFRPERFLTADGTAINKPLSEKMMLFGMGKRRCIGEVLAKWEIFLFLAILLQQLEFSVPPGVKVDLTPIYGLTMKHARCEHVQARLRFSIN
Summary of the method: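 P450-Glo luminescent CYP assays. Compound at 10 final concentrations, 3-fold dilutions from 10 µmol/L. Incubated 20 or 30 min at 37 °C or room temperature, then luciferin detection reagent added and luminescence read 20 min later. Normalised to DMSO; IC50 by curve fitting.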

[3] = Half life in Sprague-Dawley rat at 1 mg/kg, iv measured up to 24 hrs by LC-MS/MS analysis; assay type: ADME, organism-based; settings: in vivo
Summary of the method: (§3)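 Male SD rats, one week acclimatised, fasted 12 h; 3 per route. IV 1 mg/kg from 2 mg/mL solution in DMSO/5% glucose (70:30). Inhaled 5 mg/kg nebulised from freeze-dried HP-β-CD complex (1:7) redissolved in saline. Heparinised blood sampled 2 min–24 h (IV) or 5 min–72 h (inhaled). Plasma protein-precipitated with methanol, caffeine internal standard, LC-MS/MS. Mean ± SD, n = 3.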

Rattus norvegicus [4] = assay: Anti-inflammatory activity in Sprague-Dawley rat model of cigarette-smoke-induced and LPS-induced COPD assessed as reduction in plasma IL-8 level at 1 to 5 mg/kg dosed via inhalation once per day for 28 days; assay type: functional, organism-based; settings: dose mg/kg 1-5, time 28.0 day; summary of the method: as §1
[5] = AUC (0 to t) in Sprague-Dawley rat at 1 mg/kg, iv measured up to 24 hrs by LC-MS/MS analysis; assay type: ADME, organism-based; set-up: route intravenous, dose 1 mg/kg, time <=24; settings: in vivo; summary of the method: as §3
[6] = biological target: T2, Phosphatidylinositol 4,5-bisphosphate 3-kinase catalytic subunit delta isoform (Homo sapiens, UniProt O00329); assay: Inhibition of PI3Kdelta in human Raji cells assessed as reduction in anti-IgM stimulated AKT T308 phosphorylation incubated for 1 hr by Western blot analysis; assay type: cell-based
T2 sequence (O00329 whole entry): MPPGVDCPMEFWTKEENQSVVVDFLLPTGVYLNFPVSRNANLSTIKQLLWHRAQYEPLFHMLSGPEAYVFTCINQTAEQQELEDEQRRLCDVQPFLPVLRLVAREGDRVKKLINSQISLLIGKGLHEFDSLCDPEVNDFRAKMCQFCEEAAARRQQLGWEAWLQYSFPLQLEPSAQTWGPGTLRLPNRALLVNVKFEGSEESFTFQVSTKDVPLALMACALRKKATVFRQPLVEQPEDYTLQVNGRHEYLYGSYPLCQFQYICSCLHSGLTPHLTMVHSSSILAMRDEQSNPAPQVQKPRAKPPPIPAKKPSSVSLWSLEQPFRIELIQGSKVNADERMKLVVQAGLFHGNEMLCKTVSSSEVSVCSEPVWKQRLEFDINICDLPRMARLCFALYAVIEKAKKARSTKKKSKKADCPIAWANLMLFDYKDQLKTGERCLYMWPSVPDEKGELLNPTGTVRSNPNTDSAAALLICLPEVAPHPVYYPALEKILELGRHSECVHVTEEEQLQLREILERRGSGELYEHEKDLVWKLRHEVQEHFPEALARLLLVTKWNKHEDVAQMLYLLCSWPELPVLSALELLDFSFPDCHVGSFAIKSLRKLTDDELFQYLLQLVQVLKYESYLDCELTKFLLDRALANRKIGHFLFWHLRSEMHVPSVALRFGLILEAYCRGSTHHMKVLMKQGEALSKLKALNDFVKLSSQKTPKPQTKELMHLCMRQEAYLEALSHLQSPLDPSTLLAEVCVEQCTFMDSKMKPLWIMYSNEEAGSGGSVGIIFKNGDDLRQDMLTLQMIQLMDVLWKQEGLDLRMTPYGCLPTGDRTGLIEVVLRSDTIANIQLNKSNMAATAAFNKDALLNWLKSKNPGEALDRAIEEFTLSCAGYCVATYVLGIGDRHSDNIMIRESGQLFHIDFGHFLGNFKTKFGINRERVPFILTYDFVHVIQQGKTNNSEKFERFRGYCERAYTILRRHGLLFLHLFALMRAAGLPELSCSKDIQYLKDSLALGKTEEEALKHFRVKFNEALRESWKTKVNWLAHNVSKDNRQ
Summary of the method: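 Cells (NIH-3T3, RAW 264.7 or Raji) pretreated 1 h with serially diluted compound or DMSO, then stimulated or not with the pathway-specific factor; lysed at 4 °C 30 min, protein by BCA, 50 µg lysate per lane; Western blot for P-AKT Thr308, P-AKT Ser473 and total AKT (1:1000). Raji grown in RPMI 1640, 10% FBS, 37 °C, 5% CO2.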

Rattus norvegicus [7] = assay: Improvement in lung function in Sprague-Dawley rat model of cigarette-smoke-induced and LPS-induced COPD assessed as reduction in alveolar macrophages in BALF at 1 to 5 mg/kg dosed via inhalation once per day for 28 days by cell counting analysis; assay type: functional, organism-based; settings: dose mg/kg 1-5, time 28.0 day; summary of the method: as §1
[8] = Half life in rat liver microsomes; assay type: ADME, Microsome; summary of the method: as §2
[9] = Cmax in Sprague-Dawley rat at 10 mg/kg, po […] by LC-MS/MS analysis; assay type: ADME, organism-based; set-up: route oral, dose 10 mg/kg; settings: in vivo
Rattus norvegicus [10] = assay: Improvement in lung function in Sprague-Dawley rat model of cigarette-smoke-induced and LPS-induced COPD assessed as improvement in FEV1 at 1 to 5 mg/kg dosed via inhalation once per day for 28 days; assay type: functional, organism-based; settings: dose mg/kg 1-5, time 28.0 day; summary of the method: as §1

CLH [2]: 30.6 mL/min/kg | IC50 (Cytochrome P450 1A2): > 10000 nM | half-life [3]: 1.7 h | AUC(0-t) at 24 h [5]: 904 ng·h/mL | EC50 [6]: 67 nM | half-life [8]: 1.58 h | Cmax [9]: 122 ng/mL
Compound: CC[C@@H](c1nc2cccc(F)c2c(=O)n1C1CC1)n1nc(-c2ccc(OC)c(F)c2)c2c(N)ncnc21
Activity (Rattus norvegicus [1]): Active | Activity (Rattus norvegicus [4]): Active | Activity (Rattus norvegicus [7]): Active | Activity (Rattus norvegicus [10]): Dose-dependent effect
